According to ChEMBL document CHEMBL3804777, “Identification and Preclinical Pharmacology of BMS-986104: A Differentiated S1P1 Receptor Modulator in Clinical Trials” (ACS Med Chem Lett, 2016):
Each block holds one compound with its values, some of them ahead of it. Activity calls are given as the source filed them. The calls are words filed in the database; no cut-off is given here.

Key:
[1] = Drug metabolism in BALB/c mouse whole blood assessed as whole blood phosphate area ratio at 10 uM after 4 hrs by LC/MS/MS analysis; type: ADME, tissue-based
Procedure, shortened: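 Mouse whole blood incubated with the amino-alcohol prodrug; phosphorylated product measured by LC/MS/MS after 4 h to give the relative extent of phosphate ester formation.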

Mus musculus [2] = test: Reduction in blood lymphocyte level in BALB/c mouse at 1 mg/kg, po after 24 hrs by hematology analysis; type: functional, organism-based
Procedure, shortened: (§1)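 Mice given a single oral 1 mg/kg dose; circulating lymphocytes counted 24 h later as the pharmacodynamic marker.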

Mus musculus [3] = test: Reduction in CD11b gene expression in SCID mouse with CD45RBhiCD4+ T-cell transfer-induced colitis model of inflammatory bowel disease at 5 mg/kg, po dosed every other day for 5 weeks by RT-PCR method; type: functional; settings: 840 h
Procedure, shortened: (§2)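 CD45RBhiCD4+ T-cell transfer colitis in mice; oral alternate-day dosing for 5 weeks, compared with vehicle. Read-outs: body weight, colon length, histological colon inflammation and tissue damage, and colon gene expression by RT-PCR (IFN-γ, IL-2, CD4, B220, CD11b, Fcgr4, Ifit1, OASL2).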

Mus musculus [4] = test: Reduction in IFNgamma gene expression in SCID mouse with CD45RBhiCD4+ T-cell transfer-induced colitis model of inflammatory bowel disease at 5 mg/kg, po dosed every other day for 5 weeks by RT-PCR method; type: functional; settings: 840 h; procedure, shortened: as §2
Mus musculus [5] = test: Reduction in OASL2 gene expression in SCID mouse with CD45RBhiCD4+ T-cell transfer-induced colitis model of inflammatory bowel disease at 5 mg/kg, po dosed every other day for 5 weeks by RT-PCR method; type: functional; settings: 840 h; procedure, shortened: as §2
Mus musculus [6] = test: Pulmonary toxicity in BALB/c mouse assessed as BAL protein levels at 10 mg/kg, po after 24 by hematology analysis (reference value: 8.2 to 8.3 mg/dL); type: organism-based; settings: in vivo
Mus musculus [7] = test: Pulmonary toxicity in BALB/c mouse assessed as BAL protein levels at 0.5 mg/kg, po after 24 by hematology analysis (reference value: 8.2 to 8.3 mg/dL); type: organism-based; settings: in vivo
Mus musculus [8] = test: Induction of colon length shortening in SCID mouse with CD45RBhiCD4+ T-cell transfer-induced colitis model of inflammatory bowel disease at 1 mg/kg, po dosed daily for 5 weeeks; type: functional, organism-based
Procedure, shortened: (§3)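 CD45RBhiCD4+ T-cell transfer colitis in mice; oral dosing at 1 mg/kg/day for 5 weeks, compared with vehicle. Read-outs: body weight, colon length, and colon gene expression by RT-PCR (IFN-γ, IL-2, CD4, B220, CD11b, Fcgr4, Ifit1, OASL2).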

Mus musculus [9] = test: Reduction in Fcgr4 gene expression in SCID mouse with CD45RBhiCD4+ T-cell transfer-induced colitis model of inflammatory bowel disease at 5 mg/kg, po dosed every other day for 5 weeks by RT-PCR method; type: functional; settings: 840 h; procedure, shortened: as §2
Mus musculus [10] = test: Reduction in CD4 gene expression in SCID mouse with CD45RBhiCD4+ T-cell transfer-induced colitis model of inflammatory bowel disease at 5 mg/kg, po dosed every other day for 5 weeks by RT-PCR method; type: functional; settings: 840 h; procedure, shortened: as §2
Mus musculus [11] = test: Reduction in Ifit1 gene expression in SCID mouse with CD45RBhiCD4+ T-cell transfer-induced colitis model of inflammatory bowel disease at 5 mg/kg, po dosed every other day for 5 weeks by RT-PCR method; type: functional; settings: 840 h; procedure, shortened: as §2
Mus musculus [12] = test: Reduction in lymphocyte level in BALB/c mouse assessed as blood lymphocyte level at 10 mg/kg, po after 24 hrs by hematology analysis (reference value: 5.13 to 8.02 10^3/mm3); type: functional
Mus musculus [13] = test: Reduction in lymphocyte level in BALB/c mouse assessed as blood lymphocyte level at 30 mg/kg, po after 24 hrs by hematology analysis (reference value: 5.13 to 8.02 10^3/mm3); type: functional
Mus musculus [14] = test: Reduction in lymphocyte level in BALB/c mouse assessed as blood lymphocyte level at 0.5 mg/kg, po after 24 hrs by hematology analysis (reference value: 5.13 to 8.02 10^3/mm3); type: functional
Mus musculus [15] = test: Reduction in IL2 gene expression in SCID mouse with CD45RBhiCD4+ T-cell transfer-induced colitis model of inflammatory bowel disease at 5 mg/kg, po dosed every other day for 5 weeks by RT-PCR method; type: functional; settings: 840 h; procedure, shortened: as §2
Mus musculus [16] = test: Pulmonary toxicity in BALB/c mouse assessed as BAL protein levels at 30 mg/kg, po after 24 by hematology analysis (reference value: 8.2 to 8.3 mg/dL); type: organism-based; settings: in vivo
Mus musculus [17] = test: Reduction in B220 gene expression in SCID mouse with CD45RBhiCD4+ T-cell transfer-induced colitis model of inflammatory bowel disease at 5 mg/kg, po dosed every other day for 5 weeks by RT-PCR method; type: functional; settings: 840 h; procedure, shortened: as §2
Mus musculus [18] = test: Reduction in body weight loss in SCID mouse with CD45RBhiCD4+ T-cell transfer-induced colitis model of inflammatory bowel disease at 1 mg/kg, po dosed daily for 5 weeks; type: functional, organism-based; procedure, shortened: as §3
Mus musculus [19] = test: Reduction of blood lymphocyte level in BALB/c mouse at 1 mg/kg administered through oral gavage after 24 hrs by hematology analysis; type: functional; set-up: scale not given: the % may be the effect or the level left; procedure, shortened: as §1
Blood [20] = test: Drug metabolism in BALB/c mouse blood assessed as formation of phosphate ester metabolite at 10 mg/kg administered through oral gavage after 4 hrs by LC/MS/MS analysis; type: ADME, organism-based; settings: in vivo
Procedure, shortened: (§4)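 Mouse PK study: alcohol prodrug given orally at 10 mg/kg, and formation of the phosphate metabolite in blood measured.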

Blood [21] = test: Drug metabolism in BALB/c mouse blood assessed as formation of phosphate metabolite at 1 mg/kg administered through oral gavage after 24 hrs by LC/MS/MS analysis; type: ADME, organism-based; settings: in vivo
Procedure, shortened: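 Single oral 1 mg/kg dose in mice; phosphate level in blood determined at 24 h postdose.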

Blood [22] = test: Drug metabolism in BALB/c mouse blood assessed as formation of phosphate ester metabolite at 10 mg/kg administered through oral gavage after 24 hrs by LC/MS/MS analysis; type: ADME, organism-based; settings: in vivo; procedure, shortened: as §4
Mus musculus [23] = test: Reduction of blood lymphocyte level in BALB/c mouse administered through oral gavage after 24 hrs by hematology analysis; type: functional, organism-based
Heart [24] = test: Toxicity in guinea pig heart assessed as reduction in ventricular rate at 1 nM after 10 mins by ECG analysis; type: tissue-based, Cavia porcellus, Cardiac ventricle; settings: 0.001 µM
Procedure, shortened: (§5)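 Isolated guinea pig hearts perfused with the phosphate at the stated concentrations; ventricular rate and atrioventricular conduction (third-degree AV block) monitored.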

[25] = Toxicity in human-inducible pluripotent stem cell-derived Cardiomyocyte assessed as reduction in cardiomyocyte beating at 1 nM after 2 hrs; set-up: scale not given: the % may be the effect or the level left; settings: cardiac muscle cell, 0.001 µM
Procedure, shortened: (§6)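 Cultured human iPSC-derived cardiomyocytes expressing S1P1 and S1P3, exposed to a range of concentrations of the phosphate; beating rate measured and the no-effect concentration determined.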

[26] = Toxicity in human-inducible pluripotent stem cell-derived Cardiomyocyte assessed as reduction in cardiomyocyte beating at 0.1 nM after 2 hrs; settings: cardiac muscle cell, 0.0001 µM; procedure, shortened: as §6
[27] = molecular target: T1, Sphingosine 1-phosphate receptor 4 (Homo sapiens, UniProt O95977); test: Agonist activity at human S1P4 receptor by GTPgammaS binding assay; type: functional
T1 sequence (O95977 whole entry): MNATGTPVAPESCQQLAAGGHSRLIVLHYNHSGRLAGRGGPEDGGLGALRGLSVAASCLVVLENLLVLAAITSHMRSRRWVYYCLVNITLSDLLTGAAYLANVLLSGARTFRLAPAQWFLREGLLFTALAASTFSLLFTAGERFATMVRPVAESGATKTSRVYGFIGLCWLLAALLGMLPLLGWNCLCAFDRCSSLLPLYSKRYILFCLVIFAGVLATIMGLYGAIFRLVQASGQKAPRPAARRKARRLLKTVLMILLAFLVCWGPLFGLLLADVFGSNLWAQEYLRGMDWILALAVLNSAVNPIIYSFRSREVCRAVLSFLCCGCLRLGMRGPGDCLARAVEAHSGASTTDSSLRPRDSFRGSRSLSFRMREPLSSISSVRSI

[28] = Toxicity in human-inducible pluripotent stem cell-derived Cardiomyocyte assessed as reduction in cardiomyocyte beating after 2 hrs; settings: cardiac muscle cell; procedure, shortened: as §6
Heart [29] = test: Toxicity in guinea pig heart assessed as third degree AV block at 1 nM after 10 mins by ECG analysis; type: tissue-based, Cavia porcellus; settings: 0.001 µM; procedure, shortened: as §5

- Ratio [1]: 0.02
SMILES: CCCCCCC1CCc2cc(C3CCC(N)(CO)C3)ccc2C1 (stereo in doubt; 3g)

SMILES: CCCCCCC1CCc2cc(C3CCC(N)(CO)C3)ccc2C1 (stereo in doubt; 3b) [listing 1 of 2 here]
- Activity (Mus musculus [2]): Active

SMILES: CCCCCCCCc1ccc(CCC(N)(CO)CO)cc1 [FINGOLIMOD]
- inhibition in vivo at 5 mg/kg (Mus musculus [3]): 45%
- inhibition in vivo at 5 mg/kg (Mus musculus [4]): 30%
- inhibition in vivo at 5 mg/kg (Mus musculus [5]): 7%
- Activity (Mus musculus [6]): 34.2 mg/dL
- Activity (Mus musculus [7]): 7.5 mg/dL
- Activity (Mus musculus [8]): Active
- inhibition in vivo at 5 mg/kg (Mus musculus [9]): 25%
- inhibition in vivo at 5 mg/kg (Mus musculus [10]): 60%
- inhibition in vivo at 5 mg/kg (Mus musculus [11]): 16%
- Activity (Mus musculus [12]): 0.92 ×10³ /mm3
- Activity (Mus musculus [13]): 0.29 ×10³ /mm3
- Activity (Mus musculus [14]): 1.28 ×10³ /mm3
- inhibition in vivo at 5 mg/kg (Mus musculus [15]): 68%
- Activity (Mus musculus [16]): 71 mg/dL
- inhibition in vivo at 5 mg/kg (Mus musculus [17]): 55%
- inhibition (Mus musculus [18]): Active

- Drug metabolism (Blood [20]): 67 nM
- Ratio [1]: 1.6
- Drug metabolism (Blood [21]): 47 nM
- Drug metabolism (Blood [22]): 475 nM
SMILES: CCCCCCC1CCc2cc(C3CCC(N)(CO)C3)ccc2C1 (stereo in doubt; 3b) [listing 2 of 2 here]
- Activity (Mus musculus [19]): 90%

- EC50 (Mus musculus [23]): 5.6 nM
- EC50 [27]: 0.09 nM
SMILES: CCCCCCCCc1ccc(CCC(N)(CO)COP(=O)(O)O)cc1 (stereo not drawn)
- ED50 (Mus musculus [23]; po): 0.017 mg/kg
- Activity (Heart [24]): 32 bpm
- Activity [25]: 35%
- Activity [26]: Non-toxic
- Activity [28]: Dose-dependent effect
- Activity (Heart [29]): Toxic

- Ratio [1]: 0.17
SMILES: CCCCCCC1CCc2cc(C3CCC(N)(CO)C3)ccc2C1 (stereo in doubt; 3h)
- Activity (Mus musculus [19]): 60%
